Assay results from ChEMBL document CHEMBL4138103, “Discovery of efficient stimulators for adult hippocampal neurogenesis based on scaffolds in dragon's blood” (Eur J Med Chem, 2017).
Calls of active or inactive are those of the source. The rule behind the calls is not given here.

Experiments:
[1] = Cytotoxicity against human SH-SY5Y cells assessed as cell survival at 100 uM after 24 hrs by MTT assay relative to control; type: cell-based; conditions: read-out: Survival
Procedure, shortened: (§1)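 SH-SY5Y human neuroblastoma cells seeded at 5 × 10⁴ cells/mL, incubated 24 h at 37 °C, then exposed to compounds at final concentrations of […] for 24 h. MTT added for a further 4 h at 37 °C. Absorbance read at 570 nm and reported as percent viability. Five parallel samples per condition.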

[2] = Cytotoxicity against human SH-SY5Y cells assessed as cell survival at 500 uM after 24 hrs by MTT assay relative to control; type: cell-based; conditions: read-out: Survival; procedure, shortened: as §1
[3] = Cytotoxicity against human SH-SY5Y cells assessed as cell survival at 1000 uM after 24 hrs by MTT assay relative to control; type: cell-based; conditions: read-out: Survival; procedure, shortened: as §1
Rattus norvegicus [4] = test: In vivo neurogenic activity in Sprague-Dawley rat neural progenitor cells at 2.2 mg/kg, ip qd pretreated for 28 days followed by BrdU addition at 2 hrs interval for twice on day 29 measured after 24 hrs by BrdU incorporation assay; type: functional, organism-based
Procedure, shortened: (§2)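 Male SD rats aged 10 weeks, acclimatized 7 days (11 weeks old at start), dosed ip once daily for 28 days with compound in soybean oil containing 10% ethanol; vehicle group received 10% ethanol in oil. On day 29, BrdU in saline given twice at 100 mg/kg, 2 h apart. Rats sacrificed 24 h after the last BrdU. BrdU+ cells in SGZ-GCL counted by DAB immunostaining of 30 µm cryosections; n = 8; mean ± SEM.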

Rattus norvegicus [5] = test: (§3) In vivo neurogenic activity in Sprague-Dawley rat neural progenitor cells assessed as differentiation of new born NPCs to mature functional neurons at 20 mg/kg, ip qd preincubated for 28 days followed by BrdU addition at 2 hrs interval for twice on day 29 measured at 28 days post BrdU pulse by NeuN/BrdU double staining based assay relative to control
Procedure, shortened: (§4)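 SD male rats, 11 weeks old, were given compound ip daily for 28 days in 10% ethanol/soybean oil. On day 29 they received BrdU 100 mg/kg ip twice, 2 h apart, and were perfused 28 days after the last BrdU. Fixed 30 µm cryosections were co-stained for BrdU and NeuN by fluorescence. BrdU+ cells and the BrdU+NeuN+/BrdU+ fraction were counted against vehicle, mean ± SEM, n = 8.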

Rattus norvegicus [6] = test: as §3, with “4” for “20”; procedure, shortened: as §4
Rattus norvegicus [7] = test: as §3, with “2” for “20”; procedure, shortened: as §4
Rattus norvegicus [8] = test: In vivo neurogenic activity in Sprague-Dawley rat neural progenitor cells at 4 mg/kg, ip qd pretreated for 28 days followed by BrdU addition at 2 hrs interval for twice on day 29 measured after 24 hrs by BrdU incorporation assay relative to control; type: functional; procedure, shortened: as §2
Rattus norvegicus [9] = test: Downregulation of AKT phosphorylation in Sprague-Dawley rat adult hippocampus at 2.2 to 4 mg/kg, ip qd preincubated for 28 days followed by BrdU addition at 2 hrs interval for twice on day 29 measured at 24 hrs post BrdU pulse by immunoblot assay; type: functional, organism-based; conditions: in the assay text read “Upregulation” for “Downregulation”
Procedure, shortened: (§5)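 Male SD rats (received at 10 weeks, acclimatized 7 days) were dosed ip once daily for 28 days. The compounds were given in soybean oil with 10% ethanol, and the vehicle group received 10% ethanol in oil. BrdU was given 100 mg/kg twice, 2 h apart, on day 29. Hippocampal tissue was taken 24 h or 28 days later. Lysates were made in RIPA with protease inhibitors and run on 12% SDS-PAGE. Akt, pAkt, ERK1/2 and pERK1/2 were immunoblotted and read by densitometry against GAPDH, normalized to vehicle = 1.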

Rattus norvegicus [10] = test: Downregulation of ERK phosphorylation in Sprague-Dawley rat adult hippocampus at 2.2 to 4 mg/kg, ip qd preincubated for 28 days followed by BrdU addition at 2 hrs interval for twice on day 29 measured at 24 hrs post BrdU pulse by immunoblot assay; type: functional, organism-based; conditions: in the assay text read “Upregulation” for “Downregulation”; procedure, shortened: as §5
Rattus norvegicus [11] = test: Downregulation of AKT phosphorylation in Sprague-Dawley rat adult hippocampus at 2 to 20 mg/kg, ip qd preincubated for 28 days followed by BrdU addition at 2 hrs interval for twice on day 29 measured at 28 days post BrdU pulse by immunoblot assay; type: functional, organism-based; procedure, shortened: as §5
Rattus norvegicus [12] = test: In vivo neurogenic activity in Sprague-Dawley rat neural progenitor cells at 2 mg/kg, ip qd preincubated for 28 days followed by BrdU addition at 2 hrs interval for twice on day 29 measured at 28 days post BrdU pulse by BrdU double staining based assay relative to control; type: functional; procedure, shortened: as §4
Rattus norvegicus [13] = test: Downregulation of ERK phosphorylation in Sprague-Dawley rat adult hippocampus at 2 to 20 mg/kg, ip qd preincubated for 28 days followed by BrdU addition at 2 hrs interval for twice on day 29 measured at 28 days post BrdU pulse by immunoblot assay; type: functional, organism-based; procedure, shortened: as §5
Rattus norvegicus [14] = test: Effect on AKT expression in Sprague-Dawley rat adult hippocampus at 2.2 to 4 mg/kg, ip qd preincubated for 28 days followed by BrdU addition at 2 hrs interval for twice on day 29 measured at 24 hrs post BrdU pulse by immunoblot assay; type: functional, organism-based; procedure, shortened: as §5
Rattus norvegicus [15] = test: Effect on ERK expression in Sprague-Dawley rat adult hippocampus at 2.2 to 4 mg/kg, ip qd preincubated for 28 days followed by BrdU addition at 2 hrs interval for twice on day 29 measured at 24 hrs post BrdU pulse by immunoblot assay; type: functional, organism-based; procedure, shortened: as §5
Rattus norvegicus [16] = test: Effect on AKT expression in Sprague-Dawley rat adult hippocampus at 2 to 20 mg/kg, ip qd preincubated for 28 days followed by BrdU addition at 2 hrs interval for twice on day 29 measured at 28 days post BrdU pulse by immunoblot assay; type: functional, organism-based; procedure, shortened: as §5
Rattus norvegicus [17] = test: Effect on ERK expression in Sprague-Dawley rat adult hippocampus at 2 to 20 mg/kg, ip qd preincubated for 28 days followed by BrdU addition at 2 hrs interval for twice on day 29 measured at 28 days post BrdU pulse by immunoblot assay; type: functional, organism-based; procedure, shortened: as §5
Rattus norvegicus [18] = test: In vivo neurogenic activity in Sprague-Dawley rat neural progenitor cells at 0.5 to 4 mg/kg, ip qd pretreated for 28 days followed by BrdU addition at 2 hrs interval for twice on day 29 measured after 24 hrs by BrdU incorporation assay; type: functional, organism-based
Procedure, shortened: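 Eleven-week-old SD male rats were dosed ip daily for 28 days in soybean oil with 10% ethanol, against a vehicle control. On day 29 BrdU 100 mg/kg was given twice, 2 h apart, and rats were sacrificed 24 h later. Sections were treated with HCl denaturation, BrdU antibody at 1:500 at 4 °C overnight and DAB detection. BrdU+ cells in the SGZ-GCL were counted, mean ± SEM, n = 8.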

[19] = Drug uptake in mouse brain at 20 mg/kg, po via gavage by HPLC-MS/MS analysis; type: ADME, organism-based; conditions: in vivo, read-out: Drug uptake
Rattus norvegicus [20] = test: In vivo neurogenic activity in Sprague-Dawley rat adult hippocampal at 0.05 mg/kg, ip qd preincubated for 28 days followed by BrdU addition at 2 hrs interval for twice at day 29 measured at 28 days post last dose by NeuN/BrdU double staining based immunohistochemistry assay relative to control; type: functional; procedure, shortened: as §4
Rattus norvegicus [21] = test: In vivo neurogenic activity in Sprague-Dawley rat adult hippocampal at 0.5 mg/kg, ip qd preincubated for 28 days followed by BrdU addition at 2 hrs interval for twice at day 29 measured at 28 days post last dose by NeuN/BrdU double staining based immunohistochemistry assay relative to control; type: functional; procedure, shortened: as §4
Rattus norvegicus [22] = test: Downregulation of AKT phosphorylation in Sprague-Dawley rat adult hippocampus at 0.5 to 4 mg/kg, ip qd preincubated for 28 days followed by BrdU addition at 2 hrs interval for twice on day 29 measured at 24 hrs post BrdU pulse by immunoblot assay; type: functional, organism-based; conditions: in the assay text read “Upregulation” for “Downregulation”; procedure, shortened: as §5
Rattus norvegicus [23] = test: Downregulation of ERK phosphorylation in Sprague-Dawley rat adult hippocampus at 0.5 to 4 mg/kg, ip qd preincubated for 28 days followed by BrdU addition at 2 hrs interval for twice on day 29 measured at 24 hrs post BrdU pulse by immunoblot assay; type: functional, organism-based; conditions: in the assay text read “Upregulation” for “Downregulation”; procedure, shortened: as §5
Rattus norvegicus [24] = test: Downregulation of AKT phosphorylation in Sprague-Dawley rat adult hippocampus at 0.05 to 0.5 mg/kg, ip qd preincubated for 28 days followed by BrdU addition at 2 hrs interval for twice on day 29 measured at 28 days post BrdU pulse by immunoblot assay; type: functional, organism-based; procedure, shortened: as §5
Rattus norvegicus [25] = test: Downregulation of ERK phosphorylation in Sprague-Dawley rat adult hippocampus at 0.05 to 0.5 mg/kg, ip qd preincubated for 28 days followed by BrdU addition at 2 hrs interval for twice on day 29 measured at 28 days post BrdU pulse by immunoblot assay; type: functional, organism-based; procedure, shortened: as §5
Rattus norvegicus [26] = test: Effect on AKT expression in Sprague-Dawley rat adult hippocampus at 0.5 to 4 mg/kg, ip qd preincubated for 28 days followed by BrdU addition at 2 hrs interval for twice on day 29 measured at 24 hrs post BrdU pulse by immunoblot assay; type: functional, organism-based; procedure, shortened: as §5
Rattus norvegicus [27] = test: Effect on ERK expression in Sprague-Dawley rat adult hippocampus at 0.5 to 4 mg/kg, ip qd preincubated for 28 days followed by BrdU addition at 2 hrs interval for twice on day 29 measured at 24 hrs post BrdU pulse by immunoblot assay; type: functional, organism-based; procedure, shortened: as §5
Rattus norvegicus [28] = test: Effect on AKT expression in Sprague-Dawley rat adult hippocampus at 0.05 to 0.5 mg/kg, ip qd preincubated for 28 days followed by BrdU addition at 2 hrs interval for twice on day 29 measured at 28 days post BrdU pulse by immunoblot assay; type: functional, organism-based; procedure, shortened: as §5
Rattus norvegicus [29] = test: Effect on ERK expression in Sprague-Dawley rat adult hippocampus at 0.05 to 0.5 mg/kg, ip qd preincubated for 28 days followed by BrdU addition at 2 hrs interval for twice on day 29 measured at 28 days post BrdU pulse by immunoblot assay; type: functional, organism-based; procedure, shortened: as §5

SMILES: CC(=O)Nc1ccc(/C=C/c2ccc3c(c2)OCO3)cc1
- viability at 24 h, 100 µM [1]: 97%
- viability at 24 h, 500 µM [2]: 91.9%
- viability at 24 h, 1000 µM [3]: 80.4%
- Activity (Rattus norvegicus [4]): Active
- fold change (FC) (Rattus norvegicus [5]): 2.3
- fold change (FC) (Rattus norvegicus [6]): 3.1
- fold change (FC) (Rattus norvegicus [7]): 4.6
- Activity (Rattus norvegicus [8]): Active
- Activity (Rattus norvegicus [9]): Active
- Activity (Rattus norvegicus [10]): Active
- Activity (Rattus norvegicus [11]): Active
- fold change (FC) (Rattus norvegicus [12]): 4.2
- Activity (Rattus norvegicus [13]): Active
- Activity (Rattus norvegicus [14]): Active
- Activity (Rattus norvegicus [15]): Active
- Activity (Rattus norvegicus [16]): Active
- Activity (Rattus norvegicus [17]): Active

SMILES: CC(C)C(=O)Nc1ccc(/C=C/c2ccc3c(c2)OCO3)cc1
- viability at 24 h, 100 µM [1]: 50.9%
- viability at 24 h, 500 µM [2]: 48.4%
- viability at 24 h, 1000 µM [3]: 42%
- fold change (FC) (Rattus norvegicus [8]): 2.2 - 3.5
- Activity (Rattus norvegicus [18]): Active

SMILES: CCC(=O)Nc1ccc(/C=C/c2ccc3c(c2)OCO3)cc1
- viability at 24 h, 100 µM [1]: 85.9%
- viability at 24 h, 500 µM [2]: 80.6%
- viability at 24 h, 1000 µM [3]: 61.5%
- Activity (Rattus norvegicus [4]): Active

SMILES: CC(=O)Nc1ccc(CCc2ccc3c(c2)OCO3)cc1
- viability at 24 h, 100 µM [1]: 90.3%
- viability at 24 h, 500 µM [2]: 79.4%
- viability at 24 h, 1000 µM [3]: 68.8%
- Activity (Rattus norvegicus [4]): inactive

SMILES: COc1cccc(NCC(F)Cn2c3ccc(Br)cc3c3cc(Br)ccc32)c1 (stereo not given)
- concentration [19]: 900 nM

SMILES: O=C(Nc1ccc(/C=C/c2ccc3c(c2)OCO3)cc1)c1ccccc1
- viability at 24 h, 100 µM [1]: 98.6%
- viability at 24 h, 500 µM [2]: 99.3%
- viability at 24 h, 1000 µM [3]: 85%
- fold change (FC) (Rattus norvegicus [8]): 2.2 - 3.5
- Activity (Rattus norvegicus [18]): Active
- fold change (FC) (Rattus norvegicus [20]): 1.6
- fold change (FC) (Rattus norvegicus [21]): 3.2
- Activity (Rattus norvegicus [22]): Active
- Activity (Rattus norvegicus [23]): Active
- Activity (Rattus norvegicus [24]): Active
- Activity (Rattus norvegicus [25]): Active
- Activity (Rattus norvegicus [26]): Active
- Activity (Rattus norvegicus [27]): Active
- Activity (Rattus norvegicus [28]): Active
- Activity (Rattus norvegicus [29]): Active

SMILES: COc1ccc(C#Cc2ccc3c(c2)OCO3)cc1
- viability at 24 h, 100 µM [1]: 75.9%
- viability at 24 h, 500 µM [2]: 69.1%
- viability at 24 h, 1000 µM [3]: 63.8%
- Activity (Rattus norvegicus [4]): inactive
